Data as given in ChEMBL document CHEMBL4000209, “Chemical synthesis and biological evaluation of ω-hydroxy polyunsaturated fatty acids” (Bioorg Med Chem Lett, 2017).
Activity calls are given as the source filed them.

Assays:
[1] = tested on: Rattus norvegicus; experiment: Induction of mechanical allodynia in Sprague-Dawley rat assessed as decrease in withdrawal threshold at 100 ng administered as intraplantar injection by Von Frey assay relative to control; parameters: scale not given: the % may be the effect or the level left; conditions: in vivo, other
Procedure, shortened: (§1)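 Naive male Sprague Dawley rats, n = 6; methyl esters given by intraplantar injection in 1:9 EtOH/saline. Mechanical withdrawal thresholds measured with an electronic von Frey aesthesiometer over a time course, ipsilateral and contralateral paws. Data analysed by two-way ANOVA with Holm-Sidak post hoc test.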

[2] = tested on: Rattus norvegicus; experiment: Induction of mechanical allodynia in Sprague-Dawley rat assessed as decrease in withdrawal threshold at 1 ug administered as intraplantar injection measured up to 150 mins post dose by Von Frey assay; parameters: scale not given: the % may be the effect or the level left; conditions: in vivo, other, 2.5 h; procedure, shortened: as §1
[3] = molecular target: Transient receptor potential cation channel subfamily V member 1 (Mus musculus) (UniProt Q704Y3); experiment: Agonist activity at recombinant mouse TRPV1 expressed in HEK293 cells assessed as increase in calcium influx at 10 uM measured for 380 sec by Fluo-4 dye based FLIPR assay; format: cell-based
Sequence of Transient receptor potential cation channel subfamily V member 1 (Mus musculus) (Q704Y3 whole entry): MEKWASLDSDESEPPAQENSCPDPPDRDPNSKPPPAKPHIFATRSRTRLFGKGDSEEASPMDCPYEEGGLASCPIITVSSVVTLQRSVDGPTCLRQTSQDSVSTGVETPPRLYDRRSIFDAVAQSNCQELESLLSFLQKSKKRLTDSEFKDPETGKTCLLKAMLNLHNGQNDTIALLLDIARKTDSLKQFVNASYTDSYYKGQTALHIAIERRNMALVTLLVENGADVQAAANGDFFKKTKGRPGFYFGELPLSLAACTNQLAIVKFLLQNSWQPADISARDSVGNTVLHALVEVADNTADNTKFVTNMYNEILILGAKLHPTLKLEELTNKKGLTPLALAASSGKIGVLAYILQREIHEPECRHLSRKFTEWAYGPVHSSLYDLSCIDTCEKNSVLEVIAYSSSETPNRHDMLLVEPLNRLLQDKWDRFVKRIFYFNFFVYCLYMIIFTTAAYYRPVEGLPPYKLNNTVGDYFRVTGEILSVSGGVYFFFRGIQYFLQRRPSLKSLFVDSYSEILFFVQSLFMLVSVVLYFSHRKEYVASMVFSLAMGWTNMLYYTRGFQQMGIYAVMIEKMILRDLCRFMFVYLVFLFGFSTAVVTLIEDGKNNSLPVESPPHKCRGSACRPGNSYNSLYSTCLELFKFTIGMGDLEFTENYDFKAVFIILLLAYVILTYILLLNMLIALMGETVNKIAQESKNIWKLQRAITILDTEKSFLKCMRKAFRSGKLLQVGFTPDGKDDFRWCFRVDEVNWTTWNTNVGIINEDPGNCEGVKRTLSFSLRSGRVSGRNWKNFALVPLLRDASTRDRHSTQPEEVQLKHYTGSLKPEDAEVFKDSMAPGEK
Procedure, shortened: (§2)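 mTRPV1-transfected HEK293 cells; Ca2+ influx followed over time and quantified as area under the curve; capsaicin as positive control. Experiments repeated twice, each in triplicate.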

[4] = molecular target: T1, Prostaglandin G/H synthase 1 (Ovis aries) (UniProt P05979); experiment: Inhibition of ovine COX1 at 100 uM using arachidonic acid as substrate after 2 mins by fluorometric substrate-based fluorescence assay relative to control
T1 sequence (whole entry): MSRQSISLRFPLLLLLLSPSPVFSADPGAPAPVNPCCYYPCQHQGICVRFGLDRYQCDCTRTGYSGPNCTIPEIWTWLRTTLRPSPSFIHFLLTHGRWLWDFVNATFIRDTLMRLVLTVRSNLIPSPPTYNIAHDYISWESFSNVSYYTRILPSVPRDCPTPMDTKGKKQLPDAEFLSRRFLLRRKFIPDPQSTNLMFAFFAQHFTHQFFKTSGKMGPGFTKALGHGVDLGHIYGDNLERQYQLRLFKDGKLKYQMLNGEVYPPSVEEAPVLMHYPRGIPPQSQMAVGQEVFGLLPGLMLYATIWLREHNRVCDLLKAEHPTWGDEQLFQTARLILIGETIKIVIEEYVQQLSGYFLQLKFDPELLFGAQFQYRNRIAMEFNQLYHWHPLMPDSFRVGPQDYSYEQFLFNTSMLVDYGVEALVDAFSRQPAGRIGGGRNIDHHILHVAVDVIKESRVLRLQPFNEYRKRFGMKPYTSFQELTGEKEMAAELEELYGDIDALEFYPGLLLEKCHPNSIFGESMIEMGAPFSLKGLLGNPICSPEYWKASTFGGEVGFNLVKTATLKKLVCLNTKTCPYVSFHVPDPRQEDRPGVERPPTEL

[5] = molecular target: T2, Prostaglandin G/H synthase 2 (Homo sapiens) (UniProt P35354); conditions: at 100 µM
T2 sequence (whole entry): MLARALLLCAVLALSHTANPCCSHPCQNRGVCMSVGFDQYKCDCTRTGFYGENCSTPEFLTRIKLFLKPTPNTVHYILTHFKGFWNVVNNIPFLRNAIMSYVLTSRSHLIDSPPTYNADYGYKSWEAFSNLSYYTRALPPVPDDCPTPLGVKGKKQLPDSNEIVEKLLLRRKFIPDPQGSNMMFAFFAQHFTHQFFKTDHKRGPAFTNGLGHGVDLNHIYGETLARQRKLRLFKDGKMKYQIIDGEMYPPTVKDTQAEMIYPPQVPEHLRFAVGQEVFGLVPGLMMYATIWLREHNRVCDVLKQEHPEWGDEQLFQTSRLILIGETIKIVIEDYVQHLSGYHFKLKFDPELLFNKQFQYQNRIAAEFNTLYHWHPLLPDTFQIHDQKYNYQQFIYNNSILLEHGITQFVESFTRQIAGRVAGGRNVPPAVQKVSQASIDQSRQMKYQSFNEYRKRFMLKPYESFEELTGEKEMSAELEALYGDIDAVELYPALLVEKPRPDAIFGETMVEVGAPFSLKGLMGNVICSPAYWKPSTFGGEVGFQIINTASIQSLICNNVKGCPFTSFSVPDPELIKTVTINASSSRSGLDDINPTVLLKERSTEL

[6] = tested on: Rattus norvegicus; experiment: Induction of mechanical allodynia in Sprague-Dawley rat assessed as decrease in ipsilateral hind paw withdrawal threshold administered as intraplantar injection measured up to 150 mins post dose by Von Frey assay; conditions: in vivo, other, 2.5 h; procedure, shortened: as §1
[7] = tested on: Rattus norvegicus; experiment: Induction of mechanical allodynia in Sprague-Dawley rat assessed as decrease in contralateral hind paw withdrawal threshold at 3 ug administered as intraplantar injection measured up to 150 mins post dose by Von Frey assay; conditions: in vivo, other, 2.5 h; procedure, shortened: as §1
[8] = molecular target: Transient receptor potential cation channel subfamily V member 1 (Mus musculus) (UniProt Q704Y3); experiment: Agonist activity at recombinant mouse TRPV1 expressed in HEK293 cells assessed as increase in calcium influx up to 10 uM measured for 380 sec by Fluo-4 dye based FLIPR assay; format: cell-based; procedure, shortened: as §2

Activity [1] [%]	Activity [3]	inhibition [4] [%]	inhibition [5] [%]	Activity [6]	Activity [8]	SMILES	Activity [2]	Activity [7]
60	–	–	–	–	–	CCCCC[C@H](O)/C=C/[C@H]1[C@H](O)CC(=O)[C@@H]1C/C=C\CCCC(=O)O [DINOPROSTONE]	–	–
–	Active	38.1	1	–	–	O=C(O)CC/C=C\C/C=C\C/C=C\C/C=C\C/C=C\C/C=C\CCO	Non-Toxic	–
–	–	27.5	0	Dose-dependent effect	inactive	O=C(O)CCC/C=C\C/C=C\C/C=C\C/C=C\CCCCCO	30%	Non-Toxic
–	Active	37.1	0	–	–	O=C(O)CCC/C=C\C/C=C\C/C=C\C/C=C\C/C=C\CCO	Non-Toxic	–
